Measured values taken from ChEMBL document CHEMBL1140695, “Endomorphin-2 with a beta-turn backbone constraint retains the potent micro-opioid receptor agonist properties” (J Med Chem, 2008).

Tests used:
[1] = Stability in rat brain assessed as half life; format: ADME, tissue-based
How it was run: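 Peptides incubated in rat brain homogenate lacking cerebellum. Digestion mixtures analysed by RP-HPLC; velocity constants and half-lives calculated assuming pseudo-first-order kinetics.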

Mu-type opioid receptor [2] = target: Mu-type opioid receptor (Rattus norvegicus, UniProt P33535); assay: Displacement of [3H]DAMGO from mu opioid receptor in Wistar rat brain after 45 mins
Chain of Mu-type opioid receptor (Rattus norvegicus, UniProt P33535) (P33535 whole entry): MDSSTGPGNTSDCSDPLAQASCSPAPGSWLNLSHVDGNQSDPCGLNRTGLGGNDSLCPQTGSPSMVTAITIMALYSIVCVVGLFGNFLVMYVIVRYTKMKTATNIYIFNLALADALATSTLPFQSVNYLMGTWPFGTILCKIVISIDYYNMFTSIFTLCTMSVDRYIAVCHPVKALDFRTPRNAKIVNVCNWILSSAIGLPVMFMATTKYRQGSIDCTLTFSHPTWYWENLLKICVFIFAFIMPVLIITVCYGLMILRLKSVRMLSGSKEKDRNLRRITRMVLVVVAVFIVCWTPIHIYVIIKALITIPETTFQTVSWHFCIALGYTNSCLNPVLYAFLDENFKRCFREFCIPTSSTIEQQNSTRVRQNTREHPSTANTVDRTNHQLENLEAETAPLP
How it was run: (§1)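 Radioligand binding on a crude membrane fraction of Wistar rat forebrain.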

[3] = target: Delta-type opioid receptor (Rattus norvegicus, UniProt P33533); assay: Displacement of [3H]deltorphin 2 from delta opioid receptor in Wistar rat brain after 45 mins; how it was run: as §1
Chain of Delta-type opioid receptor (P33533 whole entry): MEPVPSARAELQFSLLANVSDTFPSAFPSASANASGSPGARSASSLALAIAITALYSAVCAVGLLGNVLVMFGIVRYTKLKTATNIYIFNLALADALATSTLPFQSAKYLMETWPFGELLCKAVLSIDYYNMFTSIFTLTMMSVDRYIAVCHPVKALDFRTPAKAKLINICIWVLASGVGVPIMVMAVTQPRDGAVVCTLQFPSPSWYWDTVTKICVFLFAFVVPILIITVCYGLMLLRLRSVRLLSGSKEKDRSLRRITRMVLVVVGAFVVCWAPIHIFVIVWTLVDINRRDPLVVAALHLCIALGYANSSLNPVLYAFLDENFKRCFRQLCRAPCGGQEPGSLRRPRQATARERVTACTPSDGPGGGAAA

[4] = target: Mu-type opioid receptor (Rattus norvegicus) (UniProt P33535); assay: Agonist activity at mu opioid receptor in rat brain assessed as maximal stimulation of [35S]GTP-gamma-S binding relative to basal level; format: functional, tissue-based
Chain of Mu-type opioid receptor (Rattus norvegicus) (P33535 whole entry): as the sequence (P33535 whole entry) above
How it was run: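 [35S]GTPγS binding in rat brain membrane fractions, reversal tested with naloxone 1 µM.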

Mu-type opioid receptor [5] = target: Mu-type opioid receptor (Mus musculus, UniProt P42866); assay: Agonist activity at mu opioid receptor in NMRI mouse vas deferens assessed as inhibition of electrically-stimulated muscle contraction; format: functional, tissue-based
Chain of Mu-type opioid receptor (Mus musculus, UniProt P42866) (P42866 whole entry): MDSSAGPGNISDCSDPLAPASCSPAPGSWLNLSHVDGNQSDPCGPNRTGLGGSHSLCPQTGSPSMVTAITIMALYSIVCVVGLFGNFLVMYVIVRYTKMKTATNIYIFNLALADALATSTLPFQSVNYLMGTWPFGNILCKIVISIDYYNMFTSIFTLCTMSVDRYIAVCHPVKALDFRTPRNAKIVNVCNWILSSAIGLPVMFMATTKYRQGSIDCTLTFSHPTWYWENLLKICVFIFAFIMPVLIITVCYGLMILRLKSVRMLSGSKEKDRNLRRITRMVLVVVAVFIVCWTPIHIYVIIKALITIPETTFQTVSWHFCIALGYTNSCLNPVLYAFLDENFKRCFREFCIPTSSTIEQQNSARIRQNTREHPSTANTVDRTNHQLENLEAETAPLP
How it was run: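 Mouse vas deferens preparation; agonist potency. Values are means ± S.E.M of 3–7 independent duplicate experiments.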

[6] = target: Mu-type opioid receptor (Homo sapiens) (UniProt P35372); conditions: CHO
Chain of Mu-type opioid receptor (Homo sapiens) (P35372 whole entry): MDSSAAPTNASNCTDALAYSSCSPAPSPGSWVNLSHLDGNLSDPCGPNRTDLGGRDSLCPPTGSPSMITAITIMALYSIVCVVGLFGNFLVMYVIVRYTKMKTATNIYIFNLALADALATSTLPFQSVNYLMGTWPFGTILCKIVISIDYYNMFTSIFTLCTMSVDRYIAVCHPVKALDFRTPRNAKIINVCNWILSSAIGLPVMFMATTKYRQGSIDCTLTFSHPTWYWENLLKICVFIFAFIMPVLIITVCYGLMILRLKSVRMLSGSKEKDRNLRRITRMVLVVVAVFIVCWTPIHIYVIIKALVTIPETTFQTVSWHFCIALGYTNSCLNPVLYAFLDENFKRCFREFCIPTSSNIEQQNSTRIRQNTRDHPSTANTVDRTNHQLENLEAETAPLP

[7] = target: Mu-type opioid receptor (Rattus norvegicus) (UniProt P33535); conditions: Brain

For NC(=O)[C@H](Cc1ccccc1)NC(=O)CN1Cc2ccccc2C[C@@]2(CCCN2C(=O)[C@@H](N)Cc2ccc(O)cc2)C1=O, the half-life [1] was > 24 h, the Ki (Mu-type opioid receptor [2]) was 8.73 nM and the Ki [3] was 2.31 nM.

In the case of NC(=O)[C@H](Cc1ccccc1)NC(=O)CN1Cc2ccccc2C[C@@H](NC(=O)[C@@H](N)Cc2ccc(O)cc2)C1=O, the half-life [1] is reported as 3.3 h, the Ki (Mu-type opioid receptor [2]) is reported as 2.25 nM and the Ki [3] is reported as 2.96 nM.

With NC(=O)[C@H](Cc1ccccc1)NC(=O)[C@H](Cc1ccccc1)NC(=O)[C@@H]1CCCN1C(=O)[C@@H](N)Cc1ccc(O)cc1 [ENDOMORPHIN 2] the half-life [1] was 0.0633 h.

For CN1CC[C@]23c4c5ccc(O)c4O[C@H]2[C@@H](O)C=C[C@H]3[C@H]1C5, the Emax [4] was 134%.

For NC(=O)[C@H](Cc1ccccc1)NC(=O)CN1Cc2ccccc2C[C@]2(CCCN2C(=O)[C@@H](N)Cc2ccc(O)cc2)C1=O, the half-life [1] was > 24 h, the Ki (Mu-type opioid receptor [2]) was 0.0293 nM and the Ki [3] was > 10 nM. It also gave an Emax [4] of 134%, an IC50 (Mu-type opioid receptor [5]) of 49.8 nM and a Log10ED50 [6] of 6.88. It also gave a Log10ED50 [7] of 6.74.

For NC(=O)[C@H](Cc1ccccc1)NC(=O)CN1Cc2ccccc2C[C@H](NC(=O)[C@@H](N)Cc2ccc(O)cc2)C1=O, the half-life [1] was 0.0117 h, the Ki (Mu-type opioid receptor [2]) was 0.373 nM and the Ki [3] was 0.778 nM.

In the case of C[C@@H](NC(=O)[C@@H](N)Cc1ccc(O)cc1)C(=O)NCC(=O)N(C)[C@@H](Cc1ccccc1)C(=O)NCCO, the Emax [4] is reported as 169%.
